# This is a sample that favours compounds with a hit; in the whole collection about 2.7% have one here.
# SIAE primary: inhibitors of human sialic acid acetylesterase SIAE. SIAE FP-Rh probe binding, fluorescence polarization. 0.69% of 370,000 active. inhibition, % at 9.66 µM. Q9HAT2;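 active = inhibition above a cutoff: mean of compounds within the control limits plus 3 SD of those, cut at about 17% in these data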;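 also: 0% = plate median of compound wells and 100% = probe without SIAE protein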
# HTRA1 inhibitor: HTRA1 (human) protease inhibition. recombinant HTRA1, FP-rhodamine activity-based probe, fluorescence polarization. inhibition, % at 5.96 µM. 0.5% of 340,000 active; in the data active = inhibition above about 36%;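 also: 0% = enzyme with DMSO and 100% = wells lacking enzyme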
# Target sequence (Q92743 whole entry, looked up): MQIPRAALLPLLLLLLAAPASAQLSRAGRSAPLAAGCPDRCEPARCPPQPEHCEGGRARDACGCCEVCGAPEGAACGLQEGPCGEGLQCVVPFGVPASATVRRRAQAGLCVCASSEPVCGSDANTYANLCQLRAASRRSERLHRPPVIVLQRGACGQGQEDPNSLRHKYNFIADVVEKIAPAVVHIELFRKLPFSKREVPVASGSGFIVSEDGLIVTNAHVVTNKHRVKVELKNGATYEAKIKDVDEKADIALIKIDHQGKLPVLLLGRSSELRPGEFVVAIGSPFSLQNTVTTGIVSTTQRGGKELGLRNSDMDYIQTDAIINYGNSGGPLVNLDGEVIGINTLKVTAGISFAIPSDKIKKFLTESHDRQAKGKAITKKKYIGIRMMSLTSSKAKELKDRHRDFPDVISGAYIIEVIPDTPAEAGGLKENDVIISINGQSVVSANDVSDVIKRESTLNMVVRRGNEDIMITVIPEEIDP
# TCR CD3 inh: inhibitors of human TCR-CD3 interaction. inhibition, % at 9.4 µM. 0.37% of 360,000 active. TAMRA-labeled TCR probe fluorescence, biochemical;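 also: recombinant mutant TCR 2C K166C tagged with TAMRA read by polarization; 0% = receptor in buffer alone and 100% = receptor with positive control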
# ABHD4 inh: inhibitors of mouse ABHD4 | purified mABHD4, FP-Rh probe fluorescence polarization | inhibition, % at 8.92 µM | 0.54% of 370,000 active | AID 720543;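 active = inhibition exceeding the mean over every tested compound plus 3 SD, cut at about 30% in these data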;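 also: 0% = plate median of compound wells and 100% = S159A mutant with DMSO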
#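 Test system: mABHD4 protein | Buffer or medium: HEPES pH 7.0 buffer, 150 mM NaCl, 0.01% Pluronic F-127 | Probe or stimulus: FP-Rh fluorescent activity-based probe, added after compound pre-incubation | Timing: Pre-incubation 45 min, probe exposure 60 min, at 25 °C | Technique: Fluorescence polarization, excitation 525 nm, emission 598 nm, BODIPY TMR filters | Repeats: Single well per compound (singlicate)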
# PRMT1 FP inh: blocks human protein arginine methyltransferase 1; Q99873; recombinant PRMT1, activity-based probe fluorescence polarization; inhibition, % at 2.79 µM; 1.3% of 370,000 active;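 active = inhibition above about 21% made by adding two undisclosed values, limit read from the data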
# HTRA1 conf: HTRA1 (human) inhibition, confirmation; shares compounds with HTRA1 inhibitor; recombinant HTRA1, FP-rhodamine activity-based probe, fluorescence polarization; inhibition, % at 5.96 µM; 66% of 1,600 active;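 active = mean inhibition over three repeats above a set limit taken from the earlier primary screen, cut at about 37% in these data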;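 also: 0% = HTRA1 with DMSO and 100% = wells lacking HTRA1; inhibitors block probe binding so polarization drops and inhibition rises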
# BSA TAMRA ctr: BSA probe counter-screen for TCR-CD3 inhibitors; AID 652035; 10% of 1,200 active; TAMRA-labeled BSA probe fluorescence counterscreen; shares compounds with TCR CD3 inh; inhibition, % at 9.4 µM; in the data active = inhibition above about 23%;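 also: 0% = buffer low control and 100% = reference high control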
# TCR-CD3 conf: TCR-CD3 interaction inhibition, confirmation | AID 652036 | inhibition, % at 9.4 µM | 48% of 1,200 active | shares compounds with TCR CD3 inh | TAMRA-labeled TCR probe fluorescence binding assay
# PRMT1 inh conf: PRMT1 (human) inhibition, FP confirmation; AID 687036; 42% of 3,300 active; inhibition, % at 2.79 µM; recombinant His-PRMT1, activity-based probe fluorescence polarization; shares compounds with PRMT1 FP inh;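 active = mean inhibition across replicates above the hit cutoff derived for the earlier primary screen, cut at about 22% in these data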
# mABHD4 conf: confirmation of mouse ABHD4 inhibitors; AID 720658; purified mABHD4, FP-Rh probe fluorescence polarization; shares compounds with ABHD4 inh; 55% of 1,800 active; inhibition, % at 8.92 µM;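 active = mean inhibition across replicates above the hit cutoff set in the primary screen, cut at about 30% in these data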;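 also: 0% = wild-type ABHD4 with DMSO and 100% = catalytically dead S159A mutant with DMSO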
# SIAE inh conf: confirmation of human SIAE inhibitors; shares compounds with SIAE primary; 13% of 2,300 active; SIAE FP-Rh activity-based probe, fluorescence polarization; inhibition, % at 9.66 µM;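 active = mean inhibition of the replicates above the hit cutoff set in the primary screen, cut at about 17% in these data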;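 also: 0% = SIAE with DMSO and probe and 100% = probe without SIAE; inhibitors lower polarization as more probe stays unbound to SIAE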
# * marks the source's active call; other numbers are inactive results; x = no result given; + = active, no number. Rule as the data show it, unless noted: active = inhibition above about 19%; inactive = the rest.
SMILES,SIAE primary,HTRA1 inhibitor,TCR CD3 inh,ABHD4 inh,PRMT1 FP inh,HTRA1 conf,mABHD4 conf,SIAE inh conf,others
CC(CNC(=O)[C@@H](Cc1ccccc1)NC(=O)[C@H]1O[C@@H](n2cnc3c(=O)[nH]c(N)nc32)[C@H](O)[C@@H]1O)c1ccccc1 (some centres undefined),4,x,-4,-10,-1,x,x,x,
O=c1[nH]c(=O)n(C(c2ccccc2)(c2ccccc2)c2ccccc2)cc1N(CCO)CCO,7,-10,-4,9,3,x,x,x,
Cc1ccc(O)c(N=Cc2cc(Cc3ccccc3)cc([N+](=O)[O-])c2O)c1,-6,58*,5,35*,12,61*,16,x,
COc1cccc(CNC(=O)[C@H]2CCCN2C(=O)[C@H]2CCCN2C(=O)c2cccc(Cl)c2)c1,0,x,0,4,4,x,x,x,
Cc1ccc(SCc2cc(=O)c3c(=O)n(-c4ccccc4)[nH]c3[nH]2)cc1,16,56*,2,54*,22*,8,35*,x,
O=c1cc(-c2ccc(O)cc2)oc2c(O)c(O)c(O)c(O)c12,13,52*,23*,36*,52*,59*,17,x,BSA TAMRA ctr=0;TCR-CD3 conf=38*;PRMT1 inh conf=16
O=C(CSc1nc2ccccc2c(=O)[nH]1)c1ccc(O)c(O)c1,1,43*,32*,34*,23*,43*,x,x,BSA TAMRA ctr=-19;TCR-CD3 conf=34*
Cc1ccc2c(c1)CO[C@]21O[C@H](CCO)C[C@H](O)[C@H]1O,0,1,-6,3,3,x,x,x,
COC(=O)C1=C(C)N(C)C(=NCc2cccc(C(F)(F)F)c2)NC1c1cccc(Cl)c1 (centres undefined),0,x,5,12,4,x,x,x,
CC(=O)Nc1ccc(S(=O)(=O)N2CCCC(C(=O)O)C2)cc1 (centres undefined),8,5,8,2,-3,x,x,x,
CCNc1ccc(Br)cc(C(=O)/C=C/c2ccccc2Cl)c1=O,22*,64*,0,37*,33*,25,43*,10,PRMT1 inh conf=18
O=C(O)C(Cc1ccccc1)N1C(=O)/C(=C/C=C/c2ccco2)SC1=S (centres undefined),11,37*,16,42*,61*,15,-67,x,PRMT1 inh conf=34*
COc1cc(/C=N/Nc2ccc(S(N)(=O)=O)cc2[N+](=O)[O-])cc(OC)c1O,-4,32,-1,15,3,x,x,x,
CCOC(=O)CSC1=C(C#N)C(=O)NC(c2ccc(OC)c(OC)c2)S1 (centres undefined),4,-1,-5,-2,2,x,x,x,
O=C(N/N=C/c1ccc(O)c(O)c1)c1cc(-c2ccccc2)nc2ccccc12,19*,63*,11,22,3,76*,x,-13,
CCN(CCCNc1cc2c(c(N)c1S(=O)(=O)O)C(=O)c1ccccc1C2=O)c1ccccc1,33*,86*,3,102*,23*,83*,103*,23*,
Cc1cc2cc(CNC(=O)Nc3ccc(Cl)c(Cl)c3)ccc2n1C,33*,41*,72*,38*,5,13,-12,-9,BSA TAMRA ctr=3;TCR-CD3 conf=5
Cc1ccc(N=Cc2cccc(O)c2O)c(C)c1,20*,84*,10,49*,20,43*,30*,8,
O=c1[nH]n2c(=O)c3c([nH]c2c1N=Nc1cccc(Cl)c1)CCC3,-7,20,10,29,4,x,x,x,
Cn1c2ccccc2c2cc(/C=N/NC(=O)c3cc(O)ccc3O)ccc21,50*,64*,43*,52*,19,64*,0,5,BSA TAMRA ctr=-18;TCR-CD3 conf=23*
Clc1ccc(-n2c(Cc3cccs3)nnc2SC/C=C/c2ccccc2)cc1,-2,x,x,-2,1,x,x,x,
CCOc1ccc(OCC(=O)NCCS(=O)(=O)N2CCN(c3ccccc3)CC2)cc1,-3,3,-9,-4,-2,x,x,x,
CCCCCCn1c(=O)[nH]c2nc3cc(N)c(C)cc3nc2c1=O,18*,64*,11,49*,132*,15,39*,9,PRMT1 inh conf=123*
C/C(=N\Nc1ccccn1)c1ccc2c(c1)OCO2,1,3,4,5,3,x,x,x,
O=C(/C=C/c1ccc(O)c(O)c1)c1ccc(S(=O)(=O)N2CCCCCC2)cc1,45*,55*,9,25,3,56*,x,-2,
SMILES,SIAE primary,HTRA1 inhibitor,TCR CD3 inh,ABHD4 inh,PRMT1 FP inh,HTRA1 conf,mABHD4 conf,SIAE inh conf,others
CC(=O)Nc1sc2c(c1-c1nc(-c3ccccc3)cs1)CCN(C(C)C)C2,-3,x,x,17,20,x,x,x,
COc1ccc2nc(NN=Cc3cccc(C)n3)cc(C)c2c1,1,x,-7,16,5,x,x,x,
Cc1ccccc1C(=O)Nc1cccc(C(=O)N/N=C/c2cc(Cl)cc([N+](=O)[O-])c2O)c1,28*,42*,45*,37*,2,50*,49*,2,BSA TAMRA ctr=-6;TCR-CD3 conf=56*
COc1ccc(NC(=S)Nc2cccc(C(C)=O)c2)cc1OC,11,10,5,22,10,x,x,x,
CNc1ccc2c3c(cccc13)C(=O)N(C)C2=O,70*,84*,83*,103*,+,75*,119*,66*,BSA TAMRA ctr=138*;TCR-CD3 conf=104*
Fc1cccc(Cl)c1CSc1nnc2ccccn12,-2,5,-2,2,-2,x,x,x,
CN(C1=C(N2CCCCC2)C(=O)c2ccccc2C1=O)c1ccccc1,20*,66*,-10,38*,3,75*,69*,14,
O=C(N/N=C/c1ccc(O)cc1O)c1ccc(CN2C(=O)c3cccc4cccc2c34)cc1,-15,38*,27*,-95,1,32,x,x,BSA TAMRA ctr=-35;TCR-CD3 conf=30*
O=C1CCCN1c1ccc(S(=O)(=O)N2CCN(c3ccccc3)CC2)cc1,2,-5,-4,-2,-1,x,x,x,
Cc1coc2c1C(=O)C(=O)c1c-2ccc2c1CCCC2(C)C,13,67*,123*,49*,17,66*,58*,x,BSA TAMRA ctr=-1;TCR-CD3 conf=1
COc1ccccc1N1CCN(Cc2cc(Br)c(O)c3ncccc23)CC1,29*,55*,3,22,4,82*,x,22*,
COC(=O)CN1CCN(C(=O)c2csc(-c3ccccc3)n2)CC1,-4,x,x,-1,1,x,x,x,
C/C(=N\NC(=O)c1ccccc1)c1cc2cc([N+](=O)[O-])ccc2oc1=O,9,7,8,3,-2,x,x,x,

# Bioassay records from PubChem.
